{"data": "Experimental data from different studies", "target": "Casein kinase I isoform delta (CSNK1D, Homo sapiens, UniProt P48730)", "note": "Compare with care: the assays were run in different laboratories."}
{"Structure (SMILES)": "CCCS(=O)(=O)Nc1ccc(F)c(C(=O)c2c[nH]c3ncc(-c4ccc(Cl)cc4)cc23)c1F", "effect on": "enzyme activity", "mode": "inhibitor", "tested at": "1 µM", "endpoint": "inhibition", "value": "< 10%"}
{"Structure (SMILES)": "CS(=O)(=O)CCNCc1ccc(-c2ccc3ncnc(Nc4ccc(OCc5cccc(F)c5)c(Cl)c4)c3c2)o1", "effect on": "cell-free assay", "tested at": "0.5 µM", "endpoint": "remaining signal", "value": "91.2%"}
{"Structure (SMILES)": "CC(C)(C)c1nc(-c2cccc(NS(=O)(=O)c3c(F)cccc3F)c2F)c(-c2ccnc(N)n2)s1", "effect on": "enzyme activity", "mode": "inhibitor", "method": "radiometric", "tested at": "1 µM", "endpoint": "remaining activity", "value": "81%"}
{"Structure (SMILES)": "CN([C@@H]1CCc2c(CC(=O)O)c3cc(S(C)(=O)=O)ccc3n2C1)S(=O)(=O)c1ccc(F)cc1", "effect on": "cell-free assay", "method": "competition with immobilised ligand", "tested at": "1 µM", "endpoint": "remaining binding", "value": "100%"}
{"Structure (SMILES)": "COc1cc2ncnc(Nc3ccc(Oc4ccccc4)cc3C)c2cc1OC", "effect on": "enzyme activity", "mode": "inhibitor", "tested at": "1 µM", "endpoint": "inhibition", "value": "0%"}
{"Structure (SMILES)": "COc1cc(/C=C/C(=O)CC(=O)/C=C/c2ccc(O)c(OC)c2)ccc1O", "effect on": "enzyme activity", "mode": "inhibitor", "tested at": "1 µM", "endpoint": "activity vs control", "value": "105%"}
{"Structure (SMILES)": "CS(=O)(=O)N1CCCC(NC(=O)[C@H](CCC2CCCCC2)NC(=O)c2ccc(CNC(=O)c3cnc4ccccn34)cc2)C1 (stereo partly shown)", "effect on": "cell-free assay", "method": "competition with immobilised ligand", "tested at": "0.1 µM", "endpoint": "remaining binding", "value": "84%"}
{"Structure (SMILES)": "Nc1ncnc2c1cnn2-c1ccccc1", "effect on": "cell-free assay", "tested at": "0.5 µM", "endpoint": "remaining signal", "value": "79.5%"}
{"Structure (SMILES)": "Cc1cnc(NC2CCOCC2)nc1-n1cnc(C(=O)NC(CN)c2cc(F)cc(Cl)c2)c1 (stereo not shown)", "effect on": "enzyme activity", "mode": "inhibitor", "method": "radiometric", "tested at": "1 µM", "endpoint": "remaining activity", "value": "53%"}
{"Structure (SMILES)": "CNc1cccc2cc(C(=O)Nc3ccc(C(=O)O)cc3)c(=O)[nH]c12", "effect on": "enzyme activity", "mode": "inhibitor", "tested at": "10 µM", "endpoint": "inhibition", "value": "25%"}
{"Structure (SMILES)": "CC/C(=N\\NC(=O)NCc1cccc(O)c1)c1ccc(O)c(C)c1O", "effect on": "enzyme activity", "mode": "inhibitor", "tested at": "0.1 µM", "endpoint": "inhibition", "value": "3.7%"}
{"Structure (SMILES)": "O=C(Nc1cnn(-c2csc(C(=O)NC3COC3)c2)c1)Nc1c(F)cccc1Cl", "effect on": "enzyme activity", "mode": "inhibitor", "tested at": "5 µM", "endpoint": "remaining activity", "value": "117%"}
{"Structure (SMILES)": "COc1cc(Nc2cnc(C#N)c(O[C@H](C)CN(C)C)n2)ncc1-c1cnn(C)c1", "effect on": "enzyme activity", "mode": "inhibitor", "method": "radiometric", "tested at": "1 µM", "endpoint": "remaining activity", "value": "76%"}
{"Structure (SMILES)": "COc1cc2c(Nc3ccc(Br)cc3F)ncnc2cc1OCC1CCN(C)CC1", "effect on": "cell-free assay", "tested at": "0.5 µM", "endpoint": "remaining signal", "value": "94.4%"}
{"Structure (SMILES)": "C[C@@]1(Cc2ccc(C#N)cc2)C(=O)N(c2cc(Cl)cc(Cl)c2)c2ncc(C(=O)NC3(c4nc(C5CCC5)no4)CC3)n21", "effect on": "cell-free assay", "method": "competition with immobilised ligand", "tested at": "1 µM", "endpoint": "remaining binding", "value": "100%"}
{"Structure (SMILES)": "CN1CC(Oc2cnc(C#N)cc2-c2ccn3nc(NC(=O)C4CC4)cc3c2)C1", "effect on": "enzyme activity", "mode": "inhibitor", "tested at": "1 µM", "endpoint": "inhibition", "value": "-20%"}
{"Structure (SMILES)": "CN(c1ccnc(CNc2nc(Nc3ccc4c(c3)CC(=O)N4)ncc2C(F)(F)F)n1)S(C)(=O)=O", "effect on": "cell-free assay", "method": "competition with immobilised ligand", "tested at": "1 µM", "endpoint": "remaining binding", "value": "100%"}
{"Structure (SMILES)": "FC(F)(F)Oc1cccc(-c2cnc3ccc(-c4ccncc4)nn23)c1", "effect on": "enzyme activity", "mode": "inhibitor", "method": "radiometric", "tested at": "5 µM", "endpoint": "activity vs control", "value": "97%"}
{"Structure (SMILES)": "CO[C@@H](C)c1c(Nc2ccc([C@H](N(C)C(=O)C3CCS(=O)(=O)CC3)C(F)(F)F)cc2)cnc2cc(Cl)nn12", "effect on": "cell-free assay", "method": "competition with immobilised ligand", "tested at": "1 µM", "endpoint": "remaining binding", "value": "88%"}
{"Structure (SMILES)": "Nc1ncnc2occ(-c3ccc(NC(=O)Nc4cc(C(F)(F)F)ccc4F)cc3)c12", "effect on": "cell-free assay", "mode": "inhibitor", "tested at": "20 µM", "endpoint": "remaining signal", "value": "3.9%"}
{"Structure (SMILES)": "O=C1NC(=O)c2cc(Nc3ccc(F)cc3)c(Nc3ccc(F)cc3)cc21", "effect on": "cell-free assay", "tested at": "0.5 µM", "endpoint": "remaining signal", "value": "109%"}
{"Structure (SMILES)": "CC(=O)N1CCC(c2ccc(C(=O)NC3=NCCN3)cc2C(F)(F)F)CC1", "effect on": "cell-free assay", "method": "competition with immobilised ligand", "tested at": "1 µM", "endpoint": "remaining binding", "value": "100%"}
{"Structure (SMILES)": "CS(=O)(=O)Nc1cccc(-c2csc(NC(=O)CSc3nc4nccnc4c(=O)n3CCc3ccccc3)n2)c1", "effect on": "enzyme activity", "mode": "inhibitor", "tested at": "10 µM", "endpoint": "inhibition", "value": "10%"}
{"Structure (SMILES)": "Nc1cnc(N2CCc3cc(S(=O)(=O)Nc4c(F)cc(Cl)cc4F)cc(N4CCCC4=O)c32)nc1", "effect on": "cell-free assay", "method": "competition with immobilised ligand", "tested at": "1 µM", "endpoint": "remaining binding", "value": "98%"}
{"Structure (SMILES)": "Cc1ccc(C(=O)Nc2ccc(CN3CCN(C)CC3)c(C(F)(F)F)c2)cc1C#Cc1cnc2cccnn12", "effect on": "enzyme activity", "tested at": "23.5 nM", "endpoint": "remaining activity", "value": "100%"}
